Assay results: PubChem BioAssay AID651560 (Sanford-Burnham Center for Chemical Genomics, 2012)
The campaign covered roughly 360,000 compounds. About 820 (0.23%) were called active. This is one part of a sample in which actives are shown more often than they occur.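 Rule for the calls: active = compounds that cut the enzyme signal by at least half of the control window in the single-dose screen; inactive = the rest.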

Target: Low molecular weight phosphotyrosine protein phosphatase (Homo sapiens) (UniProt P24666)
Sequence (P24666 whole entry, looked up): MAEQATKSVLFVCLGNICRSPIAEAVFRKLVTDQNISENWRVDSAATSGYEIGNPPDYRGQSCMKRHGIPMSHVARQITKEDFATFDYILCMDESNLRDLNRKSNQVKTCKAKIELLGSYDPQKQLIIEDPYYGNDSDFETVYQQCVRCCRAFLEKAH
Assay: LMPTP phosphatase inhibitors, primary screen, biochemical, fluorescence intensity, uHTS (AID 651560);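 note: plate controls were DMSO wells with enzyme plus substrate for no effect and substrate without enzyme for full effect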
Conditions: recombinant LMPTP-A, OMFP fluorogenic substrate, at 20 µM, hits give high values
Summary of the method: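 Test system – LMPTP-A phosphatase enzyme · Quantity – 0.625 nM LMPTP-A final · Reagent – OMFP substrate, 400 µM final · Dosing – one test concentration per compound, 20 µM, with 3% DMSO overall · Timing – 50 min enzyme reaction at room temperature, protected from light · Detection – fluorescence intensity · Controls – substrate-only low control, DMSO enzyme-plus-substrate high control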

Compound	inhibition
O=C(NN=Cc1ccccc1O)NN=Cc1ccccc1O	61.8% (active)
COc1ccc(CC(=O)Nc2sc(Cc3ccccc3)c(C)c2C(N)=O)cc1	0.191% (inactive)
CCC1CCCCN1C(=O)CSc1nc(C)cc(C)n1 (stereo not given)	-0.356% (inactive)
O=C(Nc1ccncc1)c1cc(-c2ccccn2)nc2ccc(Br)cc12	51.5% (active)
O=C(CCN1C(=O)c2ccncc2C1=O)Nc1ccc2c(c1)OCCO2	0.479% (inactive)
NS(=O)(=O)c1ccc(CCNC(=O)COC(=O)COc2cccc(C(F)(F)F)c2)cc1	-0.314% (inactive)
O=C(COC(=O)C1CC2CCCC(C1)C2=O)NC(=O)c1ccccc1 (stereo not given)	-0.507% (inactive)
COc1cc(N2C(=O)c3ccccc3C2=O)c(Cl)cc1C(=O)OCC(=O)N1CCOCC1	0.755% (inactive)
COCCCNC(=O)C1CC(=O)N(CCc2ccccc2)C1 (stereo not given)	-0.151% (inactive)
Cc1[nH]c(N)nc(=S)c1CCCNc1ccccc1	4.94% (inactive)
CCSc1nc(=S)n(CC)c(C)c1C(C)=O	-0.754% (inactive)
CCN1C(=O)C(=O)N(CC(=O)Nc2cc(C)ccc2C)C1=O	-0.207% (inactive)
Cc1ccc(S(=O)(=O)CCC(=O)OCC(=O)N(C)C2CCS(=O)(=O)C2)cc1 (stereo not given)	-1.13% (inactive)
C=C1c2c(Cl)ccc(O)c2C(O)=C2C(=O)[C@]3(O)C(O)=C(C(N)=O)C(=O)[C@@H](N(C)C)[C@@H]3[C@@H](O)C12 (stereo not given in full)	72.5% (active)
Cc1ncc([N+](=O)[O-])n1CCOC(=O)c1ccc(Br)cc1	-0.676% (inactive)
CCOCCCNC(=O)C(NC(=O)Cc1c[nH]c2ccccc12)c1ccc(OC)cc1 (stereo not given)	-1.16% (inactive)
COC(=O)c1c(NC(=O)CN(c2ccc(C)c(C)c2)S(C)(=O)=O)sc2c1CCCC2	1.37% (inactive)
O=C1c2ccccc2C(Nc2ccc3c(c2)OCCO3)N1Cc1ccco1 (stereo not given)	0.866% (inactive)
COc1ccc(NC(=O)Nc2ccc3c(c2)C(=O)N([C@H](C)CO)C[C@H](C)[C@@H](CN(C)C(=O)Nc2ccc4c(c2)OCO4)O3)cc1	0.628% (inactive)
Cc1cccc(NC(=O)CSc2nnc(CCCCCNC(=O)OC(C)(C)C)o2)c1C	-0.643% (inactive)
CNc1cnc(-c2cc(OC)c(OC)c(OC)c2)cn1	0.718% (inactive)
CCN1/C(=C\c2ccc3ccccc3[n+]2CC)Sc2cc(C)ccc21	63.9% (active)
COc1ccc(Cc2cc(-c3ccc(F)cc3)n[nH]c2=O)cc1	0.445% (inactive)
COc1ccc(OC)c(Nc2nc(-c3ccc(O)c(O)c3)cs2)c1	62.5% (active)
CC1(C)CC(=O)C2=C(C1)N=C1SCCC(=O)N1C2c1ccc(C(F)(F)F)cc1 (stereo not given)	0.279% (inactive)
O=c1c(-c2ccccc2)cnc2n1CCS2	-1.57% (inactive)
CCOC(=O)C1(CC2CCCCO2)CCN(Cc2nc(-c3cccs3)oc2C)CC1 (stereo not given)	0.186% (inactive)
CCOP(=O)(OCC)C(Nc1cccc(C)c1)c1ccc(F)cc1 (stereo not given)	0.494% (inactive)
COc1cc(Cl)c(C)cc1NC(=O)[C@@H]1CCCN1C(=O)c1cccs1	-1.01% (inactive)
Cn1c(CN2CCOCC2)nc2cc(NC(=O)c3ccc(Cl)cc3)ccc21	-0.278% (inactive)
